Data reported in ChEMBL document CHEMBL2040834, “Synthesis, crystal structures and electronic properties of isomers of chloro-pyridinylvinyl-1H-indoles” (Eur J Med Chem, 2012).
In brackets after ≈: the same amount, converted by molar mass.

Key:
[1] = target: T1, Tryptophan 2,3-dioxygenase (Homo sapiens, UniProt P48775); assay: Inhibition of human purified TDO assessed as formation of kynurenine from N-formylkynurenine preincubated for 10 mins measured after 5 to 20 mins by discontinuous colorimetric method
T1 sequence (P48775 whole entry): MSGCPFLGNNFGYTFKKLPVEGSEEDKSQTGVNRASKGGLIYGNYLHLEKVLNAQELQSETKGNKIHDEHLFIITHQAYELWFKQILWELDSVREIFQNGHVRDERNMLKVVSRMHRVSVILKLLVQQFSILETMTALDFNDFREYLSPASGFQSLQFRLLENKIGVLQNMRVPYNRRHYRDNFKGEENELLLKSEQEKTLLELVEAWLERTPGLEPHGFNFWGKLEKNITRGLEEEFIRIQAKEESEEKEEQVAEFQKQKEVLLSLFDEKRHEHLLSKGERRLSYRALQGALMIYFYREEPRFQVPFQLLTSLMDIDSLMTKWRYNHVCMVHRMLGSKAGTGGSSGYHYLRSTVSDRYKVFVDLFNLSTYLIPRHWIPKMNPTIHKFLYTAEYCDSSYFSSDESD

[2] = Solubility of the compound in 0.1 M of boric acid at pH 9 by HTS-PCF filter plate analysis; type: physicochemical; conditions: buffer
Summary of the method: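 Solubility measured by filter-plate filtration at 2.5% final DMSO. Buffers: pH 1.0 (0.1 M HCl, 20 mM NaCl), pH 7.4 (50 mM phosphate, 30 mM NaCl), pH 9.0 (0.1 M boric acid, 20 mM NaCl). Filtrate quantified by C18 LC/MS with UV detection at 254 nm, using a 5–95% acetonitrile gradient in 0.1% acetic acid.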

[3] = target: T1, Tryptophan 2,3-dioxygenase; assay: Competitive inhibition of human purified TDO by Henri-Michaelis-Menten equation analysis
Summary of the method: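 Recombinant human TDO expressed in E. coli, purified. Kynurenine formation read at 480 nm with Ehrlich's reagent after TCA stop and 65 °C hydrolysis. L-Trp and inhibitor concentrations both varied. Initial rates fitted to Henri–Michaelis–Menten equation for competitive Ki; Km obtained from the same data.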

[4] = target: T1, Tryptophan 2,3-dioxygenase; assay: Inhibition of human purified TDO assessed as initial rate of L-Trp oxidation at 100 uM of substrate concentration

| IC50 [1] [µM] | solubility [2] [mg/mL] | Ki [3] [µM] | IC50 [4] [µM] | SMILES |
| --- | --- | --- | --- | --- |
| 5 | 32.1 (≈ 126 mM) |  |  | Clc1ccc2c(/C=C/c3cccnc3)c[nH]c2c1 |
| > 50 | 6 (≈ 23.6 mM) | 21 | 32 | Clc1cccc2c(/C=C/c3cccnc3)c[nH]c12 |
| 10 | 76 (≈ 298 mM) |  |  | Clc1ccc2[nH]cc(/C=C/c3cccnc3)c2c1 |
